Calls of active or inactive are those of the source. No cut-off for these calls is given here.
Experiments:
[1] = Half life in cynomolgus monkey at 1 mg/kg, iv or 5 mg/kg, po by LC-MS/MS method; format: ADME, organism-based, Macaca fascicularis; conditions: in vivo
Procedure, shortened: (§1)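 Non-naïve male cynomolgus monkeys, at least 2 years old, n = 3 per route. Given 1 mg/kg i.v. in EtOH/PEG400/water (20/15/65) or 5 mg/kg p.o. in 0.5% methylcellulose, 0.2% Tween 80; oral groups fasted. Plasma (K2EDTA) collected pre-dose to 24 h. Analysed by non-validated LC-MS/MS.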

[2] = Cmax in Sprague-Dawley rat at 1 mg/kg, iv or 5 mg/kg, po by LC-MS/MS method; format: ADME, organism-based; conditions: in vivo
Procedure, shortened: (§2)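 Male Sprague-Dawley rats, 6–9 weeks, n = 3 per route. Dosed 1 mg/kg i.v. in PEG400/water (35/65) or 5 mg/kg p.o. in 0.5% methylcellulose, 0.2% Tween 80; oral groups fasted overnight until 4 h post-dose. Catheter blood sampled 0.033–24 h into K2EDTA and spun to plasma. Analysed by non-validated LC-MS/MS.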

[3] = Protein binding in human plasma at 5 uM incubated for 4 hrs measured by LC-MS/MS method; format: ADME, cell-free; conditions: read-out: PPB (converted)
[4] = Apparent permeability from apical side to basolateral side in MDCK cells at 10 uM measured after 180 mins by LC-MS/MS analysis; format: ADME, cell-based, Canis lupus familiaris; conditions: dog
[5] = Protein binding in cynomolgus monkey plasma at 5 uM incubated for 4 hrs measured by LC-MS/MS method; format: ADME, cell-free, Macaca fascicularis; conditions: read-out: PPB (converted)
[6] = molecular target: Histone acetyltransferase KAT2A (Homo sapiens, UniProt Q92830); test: Displacement of biotinylated histone H3K14 peptide ligand from recombinant His-tagged human GCN5L2 measured after 10 mins by TR-FRET assay
[7] = Antitumor activity against human MOLM16 cells xenografted in C.B-17 SCID beige mouse assessed as tumor growth inhibition at 30 mg/kg administered via oral gavage as bid for 21 days relative to control; format: functional; conditions: read-out: TGI
Procedure, shortened: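 Female C.B-17 SCID.bg mice received 5 million MOLM-16 cells s.c. in HBSS/Matrigel in the right flank. Dosing began at 130–300 mm3: oral gavage BID for 21 days in 0.5% methylcellulose, 0.2% Tween 80, n=10/group. Caliper volumes taken; %TGI computed from the area under the mixed-model spline-fitted curve per day versus vehicle.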

[8] = molecular target: T1, Transcription initiation factor TFIID subunit 1 (Homo sapiens, UniProt P21675); test: Displacement of biotinylated histone H3K14 peptide ligand from human recombinant His-tagged TAF1 bromodomain-1 measured after 10 mins by TR-FRET assay
[9] = Volume of distribution at steady state in cynomolgus monkey at 1 mg/kg, iv or 5 mg/kg, po by LC-MS/MS method; format: ADME, organism-based, Macaca fascicularis; conditions: in vivo, read-out: Vdss
Procedure, shortened: (§3)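 Non-naïve male beagle dogs or cynomolgus monkeys, n=3 per route. Dosing was 1 mg/kg i.v. in EtOH/PEG400/water 20/15/65 or 5 mg/kg p.o. in 0.5% methylcellulose/0.2% Tween 80; the p.o. group was fasted overnight. Peripheral blood was taken pre-dose to 24 h into K2EDTA and processed to plasma. Quantified by LC-MS/MS.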

[10] = Clearance in Sprague-Dawley rat at 1 mg/kg, iv or 5 mg/kg, po by LC-MS/MS method; format: ADME, organism-based; conditions: in vivo; procedure, shortened: as §2
[11] = AUClast in cynomolgus monkey at 1 mg/kg, iv or 5 mg/kg, po by LC-MS/MS method; format: ADME, organism-based, Macaca fascicularis; conditions: in vivo; procedure, shortened: as §1
Homo sapiens = species: Homo sapiens; test: Selectivity ratio of IC50 for human recombinant His-tagged BRD4 bromodomain-1 to IC50 for human recombinant His-tagged P300
[12] = Clearance in cynomolgus monkey at 1 mg/kg, iv or 5 mg/kg, po by LC-MS/MS method; format: ADME, organism-based, Macaca fascicularis; conditions: in vivo; procedure, shortened: as §1
Mus musculus [13] = test: In vivo inhibition of CBP in human MOLM16 cells xenografted in C.B-17 SCID beige mouse assessed as suppression of MYC transcript levels at 3 mg/kg administered via oral gavage as bid for 21 days measured 2 to 8 hrs post last dose by real time-PCR method; format: functional, organism-based
[14] = molecular target: T1, Transcription initiation factor TFIID subunit 1; test: Displacement of biotinylated histone H3K14 peptide ligand from recombinant His-tagged TAF1 bromodomain-2 (unknown origin) measured after 10 mins by TR-FRET assay
[15] = Oral bioavailability in CD-1 mouse at 5 mg/kg by LC-MS/MS method; format: ADME, organism-based; conditions: in vivo
Procedure, shortened: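 Female CD-1 mice, 6–9 weeks, n = 3 per route. Dosed 1 mg/kg i.v. in PEG400/water (35/65) or 5 mg/kg p.o. as a suspension in 0.5% methylcellulose, 0.2% Tween 80. Serial tail-nick blood sampled to 24 h, diluted in EDTA-water. Parent drug measured by non-validated LC-MS/MS after acetonitrile precipitation with an indomethacin internal standard.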

Mus musculus [16] = test: Toxicity in C.B-17 SCID beige mouse xenografted with human MOLM-16 cells assessed as decrease in body weight at 3 to 30 mg/kg administered via oral gavage as bid for 21 days measured during compound dosing; conditions: in vivo
[17] = molecular target: Bromodomain adjacent to zinc finger domain protein 2B (Homo sapiens, UniProt Q9UIF8); test: Displacement of biotinylated histone H3K14 peptide ligand from human recombinant His-tagged BAZ2B measured after 10 mins by TR-FRET assay
Cytochrome P450 2C9 = Cytochrome P450 2C9 (Homo sapiens, UniProt P11712); test: Inhibition of CYP2C9 (unknown origin); format: ADME
[18] = molecular target: Bromodomain-containing protein 9 (Homo sapiens, UniProt Q9H8M2); test: Displacement of biotinylated histone H3K14 peptide ligand from human recombinant His-tagged BRD9 measured after 10 mins by TR-FRET assay
[19] = Volume of distribution at steady state in Sprague-Dawley rat at 1 mg/kg, iv or 5 mg/kg, po by LC-MS/MS method; format: ADME, organism-based; conditions: in vivo, read-out: Vdss
Procedure, shortened: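 Male Sprague-Dawley rats, 6–9 weeks old, n=3 per route. Dosing was 1 mg/kg i.v. in PEG400/water 35/65 or 5 mg/kg p.o. in 0.5% methylcellulose/0.2% Tween 80; the p.o. group was fasted overnight. Catheter blood was taken at 0.033–24 h into K2EDTA and processed to plasma. Quantified by LC-MS/MS.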

Cytochrome P450 2C19 = Cytochrome P450 2C19 (Homo sapiens, UniProt P33261); test: Inhibition of CYP2C19 (unknown origin); format: ADME
[20] = Volume of distribution at steady state in beagle dog at 1 mg/kg, iv or 5 mg/kg, po by LC-MS/MS method; format: ADME, organism-based, Canis lupus familiaris; conditions: in vivo, read-out: Vdss; procedure, shortened: as §3
[21] = molecular target: Bromodomain-containing protein 4 (Homo sapiens, UniProt O60885); test: Displacement of biotinylated histone H3K14 peptide ligand from human recombinant His-tagged BRD4 bromodomain-1 measured after 10 mins by TR-FRET assay

T1 sequence (P21675 whole entry): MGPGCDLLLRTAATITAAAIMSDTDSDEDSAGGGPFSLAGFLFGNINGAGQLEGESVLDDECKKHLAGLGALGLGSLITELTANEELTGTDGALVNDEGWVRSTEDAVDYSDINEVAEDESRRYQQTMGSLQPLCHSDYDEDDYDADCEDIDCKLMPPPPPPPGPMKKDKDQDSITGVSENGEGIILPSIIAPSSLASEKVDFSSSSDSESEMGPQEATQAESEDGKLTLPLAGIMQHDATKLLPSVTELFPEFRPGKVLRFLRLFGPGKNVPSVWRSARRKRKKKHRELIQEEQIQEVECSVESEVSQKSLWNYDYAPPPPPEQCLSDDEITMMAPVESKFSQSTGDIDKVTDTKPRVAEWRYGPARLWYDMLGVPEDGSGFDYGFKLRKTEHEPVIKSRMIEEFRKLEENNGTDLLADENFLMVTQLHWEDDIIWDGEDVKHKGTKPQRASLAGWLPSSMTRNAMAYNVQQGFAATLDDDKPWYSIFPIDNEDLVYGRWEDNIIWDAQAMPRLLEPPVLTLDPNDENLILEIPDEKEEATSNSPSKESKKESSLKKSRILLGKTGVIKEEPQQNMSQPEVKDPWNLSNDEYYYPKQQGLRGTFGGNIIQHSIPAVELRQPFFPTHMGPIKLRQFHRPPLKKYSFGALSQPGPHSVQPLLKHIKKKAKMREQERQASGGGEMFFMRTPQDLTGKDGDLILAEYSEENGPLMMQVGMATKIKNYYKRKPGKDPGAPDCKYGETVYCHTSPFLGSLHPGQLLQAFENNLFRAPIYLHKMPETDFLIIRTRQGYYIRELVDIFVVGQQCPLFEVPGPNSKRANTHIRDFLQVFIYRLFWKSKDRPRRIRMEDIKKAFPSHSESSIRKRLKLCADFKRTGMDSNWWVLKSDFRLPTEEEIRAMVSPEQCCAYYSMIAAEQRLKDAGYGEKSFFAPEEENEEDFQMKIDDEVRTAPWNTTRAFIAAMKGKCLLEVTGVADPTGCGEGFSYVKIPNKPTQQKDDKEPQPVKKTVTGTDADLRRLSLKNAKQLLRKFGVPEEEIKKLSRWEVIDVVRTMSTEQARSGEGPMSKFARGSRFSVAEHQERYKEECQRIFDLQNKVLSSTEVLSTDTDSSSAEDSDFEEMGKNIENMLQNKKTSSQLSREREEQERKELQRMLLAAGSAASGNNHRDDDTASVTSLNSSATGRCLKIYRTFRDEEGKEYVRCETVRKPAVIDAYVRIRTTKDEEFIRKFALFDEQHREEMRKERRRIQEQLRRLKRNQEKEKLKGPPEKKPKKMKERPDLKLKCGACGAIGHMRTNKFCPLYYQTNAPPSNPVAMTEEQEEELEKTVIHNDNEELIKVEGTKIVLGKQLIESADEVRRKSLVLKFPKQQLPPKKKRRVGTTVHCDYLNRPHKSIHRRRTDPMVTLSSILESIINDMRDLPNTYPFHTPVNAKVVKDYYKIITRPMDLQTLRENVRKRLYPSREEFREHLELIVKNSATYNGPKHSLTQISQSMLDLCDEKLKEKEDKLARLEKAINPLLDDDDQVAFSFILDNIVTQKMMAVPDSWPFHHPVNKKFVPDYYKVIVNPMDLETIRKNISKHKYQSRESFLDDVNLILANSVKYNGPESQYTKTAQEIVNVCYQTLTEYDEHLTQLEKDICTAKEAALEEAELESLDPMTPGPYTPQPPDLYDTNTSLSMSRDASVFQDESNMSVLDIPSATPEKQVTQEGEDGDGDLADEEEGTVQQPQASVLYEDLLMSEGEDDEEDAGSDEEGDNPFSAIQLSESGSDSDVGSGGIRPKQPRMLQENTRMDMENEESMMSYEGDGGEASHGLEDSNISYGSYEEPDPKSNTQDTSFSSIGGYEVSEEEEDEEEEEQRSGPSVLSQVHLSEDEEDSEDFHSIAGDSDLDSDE
Chain of Histone acetyltransferase KAT2A (Q92830 whole entry): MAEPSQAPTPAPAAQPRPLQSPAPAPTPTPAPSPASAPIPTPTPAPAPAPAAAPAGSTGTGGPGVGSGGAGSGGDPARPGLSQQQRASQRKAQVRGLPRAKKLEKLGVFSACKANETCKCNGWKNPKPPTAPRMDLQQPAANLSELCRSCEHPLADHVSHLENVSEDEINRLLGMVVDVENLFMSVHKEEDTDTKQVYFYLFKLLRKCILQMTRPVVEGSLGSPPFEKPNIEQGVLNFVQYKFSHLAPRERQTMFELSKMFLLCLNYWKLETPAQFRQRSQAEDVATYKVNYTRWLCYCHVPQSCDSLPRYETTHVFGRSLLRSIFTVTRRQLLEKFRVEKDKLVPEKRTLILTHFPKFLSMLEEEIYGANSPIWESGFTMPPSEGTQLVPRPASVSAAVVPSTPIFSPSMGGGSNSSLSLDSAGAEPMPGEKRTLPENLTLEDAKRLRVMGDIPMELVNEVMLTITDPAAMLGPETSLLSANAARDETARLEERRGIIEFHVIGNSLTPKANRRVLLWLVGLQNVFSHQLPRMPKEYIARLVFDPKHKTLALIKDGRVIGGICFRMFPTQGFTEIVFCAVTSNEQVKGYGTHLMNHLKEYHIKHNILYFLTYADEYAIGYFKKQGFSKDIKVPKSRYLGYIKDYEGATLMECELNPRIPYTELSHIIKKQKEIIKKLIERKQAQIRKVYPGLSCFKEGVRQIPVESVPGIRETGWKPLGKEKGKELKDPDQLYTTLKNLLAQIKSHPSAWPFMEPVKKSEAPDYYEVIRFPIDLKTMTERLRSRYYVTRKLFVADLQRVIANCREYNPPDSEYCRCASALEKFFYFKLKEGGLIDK
Chain of Bromodomain adjacent to zinc finger domain protein 2B (Q9UIF8 whole entry, the tested form may be a part): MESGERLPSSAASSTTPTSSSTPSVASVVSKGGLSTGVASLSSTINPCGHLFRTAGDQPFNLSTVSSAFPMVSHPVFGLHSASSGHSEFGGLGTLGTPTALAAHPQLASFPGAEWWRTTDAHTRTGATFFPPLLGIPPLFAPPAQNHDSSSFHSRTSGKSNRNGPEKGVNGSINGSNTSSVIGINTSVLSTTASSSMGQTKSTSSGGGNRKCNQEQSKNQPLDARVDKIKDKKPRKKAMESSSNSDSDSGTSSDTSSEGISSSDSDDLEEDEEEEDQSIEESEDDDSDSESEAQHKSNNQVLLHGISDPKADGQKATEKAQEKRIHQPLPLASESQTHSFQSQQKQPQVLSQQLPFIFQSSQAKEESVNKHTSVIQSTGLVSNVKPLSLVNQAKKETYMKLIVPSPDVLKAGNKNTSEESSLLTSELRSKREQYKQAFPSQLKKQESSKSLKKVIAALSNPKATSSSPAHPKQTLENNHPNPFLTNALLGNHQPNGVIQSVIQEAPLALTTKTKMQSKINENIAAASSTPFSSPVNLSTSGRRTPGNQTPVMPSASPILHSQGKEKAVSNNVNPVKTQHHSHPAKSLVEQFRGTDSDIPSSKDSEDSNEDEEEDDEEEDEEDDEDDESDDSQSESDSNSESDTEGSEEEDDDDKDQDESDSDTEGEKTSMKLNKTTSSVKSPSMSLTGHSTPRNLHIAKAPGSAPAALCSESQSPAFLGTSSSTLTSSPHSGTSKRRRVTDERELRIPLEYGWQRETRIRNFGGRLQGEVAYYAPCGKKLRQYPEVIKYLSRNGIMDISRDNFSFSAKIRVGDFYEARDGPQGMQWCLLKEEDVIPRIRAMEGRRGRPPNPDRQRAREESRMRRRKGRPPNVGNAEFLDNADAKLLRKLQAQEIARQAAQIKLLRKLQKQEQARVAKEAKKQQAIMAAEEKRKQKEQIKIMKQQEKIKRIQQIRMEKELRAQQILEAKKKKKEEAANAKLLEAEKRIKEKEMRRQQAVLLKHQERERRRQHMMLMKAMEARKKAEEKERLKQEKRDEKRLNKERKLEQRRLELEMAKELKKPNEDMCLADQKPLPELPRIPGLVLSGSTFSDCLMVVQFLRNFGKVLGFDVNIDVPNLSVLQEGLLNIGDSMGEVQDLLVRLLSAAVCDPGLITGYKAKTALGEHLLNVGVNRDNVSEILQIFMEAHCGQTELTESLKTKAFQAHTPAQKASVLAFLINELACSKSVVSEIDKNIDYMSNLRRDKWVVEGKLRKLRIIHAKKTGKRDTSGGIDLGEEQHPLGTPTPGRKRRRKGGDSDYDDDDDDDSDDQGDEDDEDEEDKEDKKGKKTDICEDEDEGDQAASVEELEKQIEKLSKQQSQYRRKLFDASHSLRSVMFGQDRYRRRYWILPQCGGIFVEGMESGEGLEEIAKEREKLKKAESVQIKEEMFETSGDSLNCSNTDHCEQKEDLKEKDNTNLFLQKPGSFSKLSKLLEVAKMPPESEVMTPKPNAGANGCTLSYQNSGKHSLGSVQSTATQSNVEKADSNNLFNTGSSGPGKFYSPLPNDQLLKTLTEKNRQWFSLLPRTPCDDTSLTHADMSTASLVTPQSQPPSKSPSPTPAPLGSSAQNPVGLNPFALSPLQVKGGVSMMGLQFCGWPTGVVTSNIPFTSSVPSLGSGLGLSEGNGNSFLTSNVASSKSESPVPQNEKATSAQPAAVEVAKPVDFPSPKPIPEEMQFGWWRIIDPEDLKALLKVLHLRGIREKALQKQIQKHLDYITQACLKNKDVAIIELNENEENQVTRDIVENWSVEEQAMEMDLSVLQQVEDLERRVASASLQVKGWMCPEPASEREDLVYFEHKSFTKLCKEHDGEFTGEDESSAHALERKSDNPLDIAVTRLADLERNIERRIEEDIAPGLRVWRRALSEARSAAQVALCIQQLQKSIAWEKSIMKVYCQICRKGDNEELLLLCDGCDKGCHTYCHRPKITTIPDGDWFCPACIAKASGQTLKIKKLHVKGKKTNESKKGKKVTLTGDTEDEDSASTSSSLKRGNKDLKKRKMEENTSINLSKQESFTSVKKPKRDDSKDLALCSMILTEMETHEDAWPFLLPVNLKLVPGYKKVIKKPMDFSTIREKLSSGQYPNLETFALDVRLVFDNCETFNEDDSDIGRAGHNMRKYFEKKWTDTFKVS

SMILES	half-life [1]	Cmax [2]	fraction unbound at 4 h, 5 µM [3]	Papp A→B at 3 h, 10 µM [4]	fraction unbound at 4 h, 5 µM [5]	IC50 [6]	IC50 [8]	Vd [9]	clearance [10]	AUC(0-t) [11]	clearance [12]	IC50 [14]	bioavailability [15]	IC50 [17]	IC50 [18]	Vd [19]	Vd [20]	also measured
CNC(=O)N1CCc2c(c(N3CCCc4cc(-c5cnn(C)c5)c(C(F)F)cc43)nn2C2CCOCC2)C1	0.72 h	4.1 µM	0.16	19 ×10⁻⁶ cm/s	0.22	> 20 µM	> 20 µM	1 L/kg	3.8 mL/min/kg	2.5 µM·h	18 mL/min/kg	> 20 µM	73%	> 18 µM	> 20 µM	0.64 L/kg	1.5 L/kg	inhibition in vivo at 30 mg/kg [7]: 89%; Ratio IC50 (Homo sapiens): 4250; inhibition (Mus musculus [13]): Active; %max (Mus musculus [16]): 3.7%; IC50 (Cytochrome P450 2C9): > 10 µM; IC50 (Cytochrome P450 2C19): > 10 µM
CC(=O)N1CCc2c(c(N3CCCc4cc(-c5cnn(C)c5)c(C(F)F)cc43)nn2C2CCOCC2)C1	2.8 h	3.2 µM	0.16	15 ×10⁻⁶ cm/s	0.21	> 20 µM	> 20 µM	1.4 L/kg	16 mL/min/kg	8.5 µM·h	7.4 mL/min/kg	> 20 µM	72%	> 20 µM	> 20 µM	0.81 L/kg	1 L/kg	IC50 [21]: 4.2 µM
